According to ChEMBL document CHEMBL1275556, “High prevalence of plasmid-mediated quinolone resistance genes qnr and aac(6')-Ib-cr in clinical isolates of Enterobacteriaceae from nine teaching hospitals in China” (2008):
Converted amounts (≈) assume the structure as drawn.

Legend:
Enterobacter cloacae [1] = assay: Antimicrobial activity against aac(6')-Ib-cr-negative Enterobacter cloacae FJ67T harboring qnrS gene by agar dilution method; format: functional
Klebsiella pneumoniae [2] = assay: Antimicrobial activity against aac(6')-Ib-cr-positive Klebsiella pneumoniae SY26T harboring wild-type GyrA, ParC, GyrB and qnrB genes by agar dilution method; format: functional
In short: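 Transconjugants were made by conjugating a qnr/aac(6')-Ib-cr donor with azide-resistant E. coli J53. MICs were read by CLSI agar dilution (M7-A7) and interpreted per M100-S17.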

Enterobacter cloacae [3] = assay: Antimicrobial activity against aac(6')-Ib-cr-negative Enterobacter cloacae SH39T harboring qnrA gene by agar dilution method; format: functional
Citrobacter freundii [4] = assay: Antimicrobial activity against aac(6')-Ib-cr-positive Citrobacter freundii JN1 harboring GyrA T83I, ParC S80I mutant, wild-type GyrB and qnrA genes by agar dilution method; format: functional
In short: (§1)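 MICs were determined by the CLSI agar dilution method (M7-A7) and interpreted against CLSI M100-S17 breakpoints.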

Citrobacter freundii [5] = assay: Antimicrobial activity against aac(6')-Ib-cr-positive Citrobacter freundii TJ15 harboring GyrA T83I, ParC S80I mutant, wild-type GyrB, qnrB genes by agar dilution method; format: functional; in short: as §1
Enterobacter cloacae [6] = assay: Antimicrobial activity against aac(6')-Ib-cr-positive Enterobacter cloacae FJ63T harboring qnrS gene by agar dilution method; format: functional
Klebsiella pneumoniae [7] = assay: Antimicrobial activity against aac(6')-Ib-cr-positive Klebsiella pneumoniae WH99 harboring wild-type GyrA, ParC, GyrB and qnrB genes by agar dilution method; format: functional
In short: (§2)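 MICs were determined on clinical isolates by CLSI agar dilution (M7-A7) and interpreted against CLSI M100-S17 breakpoints.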

Escherichia coli [8] = assay: Antimicrobial activity against aac(6')-Ib-cr-positive Escherichia coli FJ3 harboring GyrA S83L, ParC S80R mutant, wild-type GyrB and qnrB genes by agar dilution method; format: functional; in short: as §1
Citrobacter freundii [9] = assay: Antimicrobial activity against aac(6')-Ib-cr-positive Citrobacter freundii JS33 harboring GyrA T83I mutant, wild-type ParC, GyrB, qnrA and qnrB genes by agar dilution method; format: functional; in short: as §1
Klebsiella pneumoniae [10] = assay: Antimicrobial activity against aac(6')-Ib-cr-positive Klebsiella pneumoniae GZ40T harboring qnrB gene by agar dilution method
Citrobacter freundii [11] = assay: Antimicrobial activity against aac(6')-Ib-cr-positive Citrobacter freundii PU55T harboring wild-type GyrA, ParC, GyrB and qnrA genes by agar dilution method
Escherichia coli [12] = assay: Antimicrobial activity against aac(6')-Ib-cr-negative Escherichia coli PU12 harboring GyrA S83L mutant, wild-type GyrB, ParC and qnrS genes by agar dilution method; format: functional; in short: as §1
Enterobacter cloacae [13] = assay: Antimicrobial activity against aac(6')-Ib-cr-negative Enterobacter cloacae GZ47 harboring qnrB and qnrS genes by agar dilution method; format: functional
Klebsiella pneumoniae [14] = assay: Antimicrobial activity against aac(6')-Ib-cr-negative Klebsiella pneumoniae SY22T harboring qnrS gene by agar dilution method; format: functional; in short: as §1
Citrobacter freundii [15] = assay: Antimicrobial activity against aac(6')-Ib-cr-negative Citrobacter freundii JN64T harboring qnrA gene by agar dilution method; format: functional; in short: as §1
Citrobacter freundii [16] = assay: Antimicrobial activity against aac(6')-Ib-cr-negative Citrobacter freundii JN64 harboring GyrA T83I, wild-type ParC, GyrB and qnrA genes by agar dilution method; format: functional; in short: as §1
Klebsiella pneumoniae [17] = assay: Antimicrobial activity against aac(6')-Ib-cr-positive Klebsiella pneumoniae GZ40 harboring GyrA S83I, ParC S80I mutant, wild-type GyrB and qnrB genes by agar dilution method; format: functional; in short: as §1
Enterobacter cloacae [18] = assay: Antimicrobial activity against aac(6')-Ib-cr-negative Enterobacter cloacae FJ61 harboring GyrA S83I, GyrA D87A, ParC S80I mutant, wild-type GyrB and qnrS genes by agar dilution method; format: functional
Klebsiella pneumoniae [19] = assay: Antimicrobial activity against aac(6')-Ib-cr-positive Klebsiella pneumoniae JN41T harboring qnrB gene by agar dilution method; format: functional
In short: (§3)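 Transconjugants were made by conjugating a qnr/aac(6')-Ib-cr donor with azide-resistant E. coli J53. Selection used Trypticase soy agar with sodium azide 150 µg/ml and sulfamethoxazole 180 µg/ml. […] MICs were read by CLSI agar dilution (M7-A7) and interpreted per M100-S17.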

Citrobacter freundii [20] = assay: Antimicrobial activity against aac(6')-Ib-cr-positive Citrobacter freundii PU55 harboring GyrA T83I, ParC S80I mutant, wild-type GyrB, qnrA genes by agar dilution method; format: functional; in short: as §1
Escherichia coli [21] = assay: Antimicrobial activity against aac(6')-Ib-cr-negative Escherichia coli PU12T harboring wild-type GyrA, GyrB, ParC and qnrS genes by agar dilution method; format: functional; in short: as §1
Enterobacter cloacae [22] = assay: Antimicrobial activity against aac(6')-Ib-cr-negative Enterobacter cloacae GZ51 harboring qnrA gene by agar dilution method; format: functional
Klebsiella pneumoniae [23] = assay: Antimicrobial activity against aac(6')-Ib-cr-positive Klebsiella pneumoniae JN41 harboring GyrA S83I, ParC S80I mutant, wild-type GyrB and qnrB genes by agar dilution method; format: functional; in short: as §2
Klebsiella pneumoniae [24] = assay: Antimicrobial activity against aac(6')-Ib-cr-positive Klebsiella pneumoniae WH99T harboring qnrB gene by agar dilution method; format: functional; in short: as §3
Enterobacter cloacae [25] = assay: Antimicrobial activity against aac(6')-Ib-cr-negative Enterobacter cloacae SH39 harboring GyrA S83I, ParC S80I mutant, wild-type GyrB and qnrA genes by agar dilution method; format: functional
Escherichia coli [26] = assay: Antimicrobial activity against Escherichia coli J53 harboring wild-type GyrA, ParC, GyrB genes by agar dilution method
Enterobacter cloacae [27] = assay: Antimicrobial activity against aac(6')-Ib-cr-positive Enterobacter cloacae FJ63 harboring GyrA S83I, GyrA D87A, ParC S80I mutant, wild-type GyrB and qnrS genes by agar dilution method; format: functional
Klebsiella pneumoniae [28] = assay: Antimicrobial activity against aac(6')-Ib-cr-positive Klebsiella pneumoniae JN132T harboring qnrB gene by agar dilution method; format: functional; in short: as §3
Enterobacter cloacae [29] = assay: Antimicrobial activity against aac(6')-Ib-cr-negative Enterobacter cloacae GZ51T harboring qnrA gene by agar dilution method; format: functional
Citrobacter freundii [30] = assay: Antimicrobial activity against aac(6')-Ib-cr-positive Citrobacter freundii TJ15T harboring wild-type GyrA, ParC, GyrB genes by agar dilution method; format: functional; in short: as §1
Citrobacter freundii [31] = assay: Antimicrobial activity against aac(6')-Ib-cr-positive Citrobacter freundii JS33T harboring qnrA gene by agar dilution method; format: functional; in short: as §1
Enterobacter cloacae [32] = assay: Antimicrobial activity against aac(6')-Ib-cr-negative Enterobacter cloacae FJ61T harboring qnrS gene by agar dilution method; format: functional
Enterobacter cloacae [33] = assay: Antimicrobial activity against aac(6')-Ib-cr-negative Enterobacter cloacae FJ67 harboring […] and qnrS genes by agar dilution method; format: functional
Enterobacter cloacae [34] = assay: Antimicrobial activity against aac(6')-Ib-cr-negative Enterobacter cloacae GZ47T harboring qnrB gene by agar dilution method; format: functional
Klebsiella pneumoniae [35] = assay: Antimicrobial activity against aac(6')-Ib-cr-negative Klebsiella pneumoniae SY22 harboring GyrA S83I, ParC S80I mutant, wild-type GyrB and qnrS genes by agar dilution method; format: functional; in short: as §1
Enterobacter cloacae [36] = assay: Antimicrobial activity against aac(6')-Ib-cr-negative Enterobacter cloacae WH42 harboring wild-type GyrA, ParC, GyrB and qnrA genes by agar dilution method; format: functional
Citrobacter freundii [37] = assay: Antimicrobial activity against aac(6')-Ib-cr-positive Citrobacter freundii JN1T by agar dilution method; format: functional; in short: as §1
Enterobacter cloacae [38] = assay: Antimicrobial activity against aac(6')-Ib-cr-negative Enterobacter cloacae WH42T harboring qnrA gene by agar dilution method; format: functional
Escherichia coli [39] = assay: Antimicrobial activity against aac(6')-Ib-cr-positive Escherichia coli FJ3T harboring wild-type GyrA, ParC, GyrB and qnrB genes by agar dilution method
Klebsiella pneumoniae [40] = assay: Antimicrobial activity against aac(6')-Ib-cr-positive Klebsiella pneumoniae JN132 harboring GyrA S83I, ParC S80I mutant, wild-type GyrB and qnrB genes by agar dilution method; format: functional; in short: as §2
Klebsiella pneumoniae [41] = assay: Antimicrobial activity against aac(6')-Ib-cr-positive Klebsiella pneumoniae SY26 harboring GyrA S83I, ParC S80I mutant, wild-type GyrB and qnrB genes by agar dilution method; format: functional; in short: as §2

Cc1cc(NS(=O)(=O)c2ccc(N)cc2)no1 [SULFAMETHOXAZOLE]
MIC (Enterobacter cloacae [1]): > 256 µg/mL | MIC (Klebsiella pneumoniae [2]): > 256 µg/mL | MIC (Enterobacter cloacae [3]): 256 µg/mL (≈ 1010 µM) | MIC (Citrobacter freundii [4]): 256 µg/mL (≈ 1010 µM) | MIC (Citrobacter freundii [5]): > 256 µg/mL | MIC (Enterobacter cloacae [6]): > 256 µg/mL | MIC (Klebsiella pneumoniae [7]): > 256 µg/mL | MIC (Escherichia coli [8]): > 256 µg/mL | MIC (Citrobacter freundii [9]): > 256 µg/mL | MIC (Klebsiella pneumoniae [10]): > 256 µg/mL | MIC (Citrobacter freundii [11]): > 256 µg/mL | MIC (Escherichia coli [12]): > 256 µg/mL | MIC (Enterobacter cloacae [13]): > 256 µg/mL | MIC (Klebsiella pneumoniae [14]): 16 µg/mL (≈ 63.2 µM) | MIC (Citrobacter freundii [15]): > 256 µg/mL | MIC (Citrobacter freundii [16]): > 256 µg/mL | MIC (Klebsiella pneumoniae [17]): > 256 µg/mL | MIC (Enterobacter cloacae [18]): 16 µg/mL (≈ 63.2 µM) | MIC (Klebsiella pneumoniae [19]): > 256 µg/mL | MIC (Citrobacter freundii [20]): > 256 µg/mL | MIC (Escherichia coli [21]): > 256 µg/mL | MIC (Enterobacter cloacae [22]): > 256 µg/mL | MIC (Klebsiella pneumoniae [23]): > 256 µg/mL | MIC (Klebsiella pneumoniae [24]): > 256 µg/mL | MIC (Enterobacter cloacae [25]): > 256 µg/mL | MIC (Escherichia coli [26]): 16 µg/mL (≈ 63.2 µM) | MIC (Enterobacter cloacae [27]): > 256 µg/mL | MIC (Klebsiella pneumoniae [28]): > 256 µg/mL | MIC (Enterobacter cloacae [29]): > 256 µg/mL | MIC (Citrobacter freundii [30]): > 256 µg/mL | MIC (Citrobacter freundii [31]): > 256 µg/mL | MIC (Enterobacter cloacae [32]): 16 µg/mL (≈ 63.2 µM) | MIC (Enterobacter cloacae [33]): > 256 µg/mL | MIC (Enterobacter cloacae [34]): 256 µg/mL (≈ 1010 µM) | MIC (Klebsiella pneumoniae [35]): 64 µg/mL (≈ 253 µM) | MIC (Enterobacter cloacae [36]): > 256 µg/mL | MIC (Citrobacter freundii [37]): 32 µg/mL (≈ 126 µM) | MIC (Enterobacter cloacae [38]): > 256 µg/mL | MIC (Escherichia coli [39]): > 256 µg/mL | MIC (Klebsiella pneumoniae [40]): > 256 µg/mL | MIC (Klebsiella pneumoniae [41]): > 256 µg/mL
